This is a sample that favours compounds with a hit; in the whole collection about 2.5% have one here.
TRPC6 act – activators of mouse TRPC6 channel. B-score at 10 µM. AID 2550. 310,000 compounds, 0.13% hits. Q61143. HEK293-TRPC6 membrane potential dye fluorescence; active compounds read high;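 active means B-score of the integrated fluorescence ratio above library mean plus 3 SD, and starting fluorescence ratio within library mean plus 5 SD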;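 further: higher score means more depolarization so channel activation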
Target sequence (Q61143 whole entry, looked up): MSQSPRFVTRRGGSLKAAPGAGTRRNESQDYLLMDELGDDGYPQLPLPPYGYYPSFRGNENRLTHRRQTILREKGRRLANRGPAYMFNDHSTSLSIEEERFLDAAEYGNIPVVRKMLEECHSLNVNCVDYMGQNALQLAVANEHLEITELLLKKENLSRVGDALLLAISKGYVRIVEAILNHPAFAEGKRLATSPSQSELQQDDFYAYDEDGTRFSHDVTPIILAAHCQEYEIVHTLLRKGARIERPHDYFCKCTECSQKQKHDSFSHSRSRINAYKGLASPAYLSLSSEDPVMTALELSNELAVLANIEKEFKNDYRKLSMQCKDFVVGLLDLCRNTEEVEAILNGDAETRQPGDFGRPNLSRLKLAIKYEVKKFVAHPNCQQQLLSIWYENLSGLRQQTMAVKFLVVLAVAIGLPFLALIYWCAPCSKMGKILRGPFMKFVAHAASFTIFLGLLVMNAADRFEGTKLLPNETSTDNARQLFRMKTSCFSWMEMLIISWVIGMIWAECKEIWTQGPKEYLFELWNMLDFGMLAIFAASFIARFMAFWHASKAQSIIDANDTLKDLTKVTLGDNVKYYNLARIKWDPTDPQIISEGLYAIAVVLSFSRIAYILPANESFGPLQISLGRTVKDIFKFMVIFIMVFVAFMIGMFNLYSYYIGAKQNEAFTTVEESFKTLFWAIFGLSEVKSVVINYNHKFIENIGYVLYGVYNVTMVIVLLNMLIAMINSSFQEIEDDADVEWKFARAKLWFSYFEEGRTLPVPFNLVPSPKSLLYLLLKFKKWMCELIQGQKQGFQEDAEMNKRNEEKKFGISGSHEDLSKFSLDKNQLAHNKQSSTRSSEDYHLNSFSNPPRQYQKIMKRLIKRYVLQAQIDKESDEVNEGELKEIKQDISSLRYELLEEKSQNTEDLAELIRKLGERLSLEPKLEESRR
TRPC6 inhibitor – mouse TRPC6 channel inhibition | HEK293-TRPC6, membrane potential dye, ACh-evoked depolarization; active compounds read low | B-score at 10 µM | 310,000 compounds, 1.1% hits;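 active means B-score under library mean minus 3 SD, initial fluorescence not abnormally high, positive integrated signal ratio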;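 further: B-score derived from integrated fluorescence ratio over the kinetic read; more negative B-score means stronger inhibition of depolarization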
TRPC4 potent – allosteric potentiators of mouse TRPC4 channel; HEK293 TRPC4beta/mu-opioid, DAMGO EC20, Fluo-4 Ca2+ flux; active compounds read high; 310,000 compounds, 0.42% hits; B-score at 10 µM;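 active means B-score of calcium response area above 5 SD of library B-scores, with initial fluorescence ratio within 5 SD of library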
TRPC4 agonist – TRPC4 (mouse) channel activation | B-score at 10 µM | HEK293 TRPC4beta/mu-opioid, Fluo4 calcium fluorescence; active compounds read high | AID 2237 | Q9QUQ5 | 310,000 compounds, 0.49% hits;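 active means B-score above 5 SD of library B-scores, and initial fluorescence ratio not above library mean plus 5 SD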;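 further: positive B-score marks a calcium rise read as TRPC4 activation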
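Assay system: HEK293 stable line with TRPC4beta plus mu-opioid receptor; schedule: 45 min room-temperature Fluo4 loading, 110 s read; technique: kinetic Fluo4 calcium fluorescence; evaluation: integrated baseline-normalised fluorescence ratio, converted to per-well B score; controls: buffer (low) and maximal DAMGO (high)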
TRPC4 block – inhibitors of mouse TRPC4 channel; Q9QUQ5; HEK293 TRPC4beta/mu-opioid, DAMGO-evoked Fluo4 calcium flux; active compounds read low; B-score at 10 µM; 300,000 compounds, 0.39% hits; AID 2247;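 active means B-score over 3 SD under the library average, no early fluorescence shift, positive overall ratio signal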
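Material: HEK293 cells with stable TRPC4beta plus mu-opioid receptor expression; probe or stimulus: DAMGO in two steps, submaximal then maximal; technique: Fluo4 calcium fluorescence by kinetic imaging, 5 s 1 Hz baseline; measure: integrated fluorescence ratio relative to baseline, converted to per-well B score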
Pemphigus Ab inh – inhibitors of pemphigus antibody binding to human desmoglein-3. binding (percent of control), % at 10 µM. P32926. 310,000 compounds, 0.48% hits. DSG3-coupled beads, scFv-anti-DSG3-GFP binding, flow cytometry; active compounds read low;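 active means binding more than 3 SD below its plate's average and above zero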;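 further: hits lower antibody fragment binding to DSG3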
TRPC4 spec 2 – second selectivity test of TRPC6 inhibitors: effect on mouse TRPC4 | HEK293 TRPC4/MOR, membrane potential dye fluorescence; channel activated by saturating DAMGO dose | 920 compounds, 42% hits | shares compounds with TRPC6 inhibitor | inhibition, % at 10 µM;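 active means compounds whose fluorescence signal differed from control wells by over 3 SD, either direction, in both duplicate plates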
TRPC4 spec – selectivity of TRPC6 inhibitors: effect on mouse TRPC4. shares compounds with TRPC6 inhibitor. HEK293 TRPC4/mu-opioid, membrane potential fluorescence. activity change, negative = inhibition, % at 10 µM. 920 compounds, 61% hits. AID 2777;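 active means rise or fall in signal beyond 3 SD of buffer-only wells in both replicate plates, either sign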;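 further: integrated kinetic ratio of fluorescence range over baseline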
HEK293 MPD ctr 2-1 – parental HEK293 nonspecific activity of TRPC6 inhibitors, second screen; parental HEK293 membrane potential dye fluorescence; maximal acetylcholine challenge after compound addition; shares compounds with TRPC6 inhibitor; 920 compounds, 31% hits; signal change vs control, % at 10 µM; AID 2779;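 active means membrane potential signal moving either way by over 3 SD of the maximum-effect control, in both duplicate plates, meaning non-specific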
HEK293 MPD ctr-1 – counter-screen for TRPC6 inhibitors: effect in parental HEK293 cells | membrane potential signal change, % at 10 µM | 920 compounds, 60% hits | parental HEK293 membrane potential dye fluorescence | AID 2780 | shares compounds with TRPC6 inhibitor;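 active means membrane potential signal shifting up or down by more than 3 SD of buffer-only wells, on both duplicate plates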
HEK293 MPD ctr-2 – parental HEK293 nonspecific activity of TRPC6 modulators. shares compounds with TRPC6 inhibitor. membrane potential dye fluorescence. membrane potential signal change, % at 10 µM. 2,400 compounds, 51% hits. AID 488924;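 active means membrane potential signal moves up or down beyond 5 SD from buffer-only wells, on both duplicate plates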
HEK293 MPD ctr 2-2 – second check of TRPC6 modulator effects in parental HEK293 cells. inhibition, % at 10 µM. AID 488926. membrane potential dye fluorescence; after compound, maximal acetylcholine stimulation. shares compounds with TRPC6 inhibitor. 2,400 compounds, 14% hits;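 active means membrane potential signal drops by more than 5 SD from the mean control signal, in both duplicate plates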
TRPC4 ctr mod – tests whether TRPC6 modulators also affect mouse TRPC4. percent change from control (negative = decrease, positive = increase), % at 10 µM. AID 488927. HEK293 TRPC4/mu-opioid, membrane potential fluorescence. shares compounds with TRPC6 inhibitor. 2,400 compounds, 69% hits;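 active means membrane potential signal moved up or down beyond 5 SD of buffer control wells, in both duplicate plates, actives on both sides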
TRPC4 ctr inh 2 – second selectivity test of TRPC6 modulators against mouse TRPC4. shares compounds with TRPC6 inhibitor. HEK293 TRPC4/mu-opioid, membrane potential dye fluorescence; stimulated with maximal-effect DAMGO. inhibition, % at 10 µM. 2,400 compounds, 55% hits. AID 488928;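 active means drop in membrane potential signal beyond 5 SD of the control wells in both duplicate plates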;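 further: TRPC4 counter screen for TRPC6 hits run under conditions tuned for TRPC6 not TRPC4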
TRPC6 inh conf – mouse TRPC6 inhibitor confirmation. 3,300 compounds, 43% hits. inhibition, % at 10 µM. HEK293-TRPC6, membrane potential dye, ACh-evoked depolarization. shares compounds with TRPC6 inhibitor;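 active means fluorescence ratio falls more than 5 SD below the full-stimulation control mean, in both duplicate runs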;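 further: integrated fluorescence ratio of peak minus minimum over baseline after agonist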
TRPC6 act conf – mouse TRPC6 activator confirmation. shares compounds with TRPC6 inhibitor. HEK293-TRPC6 membrane potential dye fluorescence, FDSS. activation, % at 10 µM. 2,800 compounds, 11% hits. AID 488961;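 active means ratio signal rise beyond 5 SD above unstimulated control wells' mean, seen in both duplicate runs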
Each line names hits and unclear results; the compound was inactive in the other large screens (follow-up assays come after a bar, where shown).

Cc1cc(C)c(OCC(=O)NCC2CCCO2)c(C)c1 (configuration not stated)	none
C[N+]1(C)CCCC(OC(=O)C(O)(c2ccccc2)c2ccccc2)C1 (configuration not stated)	TRPC6 inhibitor -13 | TRPC4 spec 2 inactive | TRPC4 spec inactive | HEK293 MPD ctr 2-1 -23% | HEK293 MPD ctr-1 inactive | TRPC6 inh conf 94% | TRPC6 act conf inactive
COc1ccc(NC(=O)Nc2c(C)n(C)n(-c3ccccc3)c2=O)c(OC)c1	TRPC6 inhibitor -5 | HEK293 MPD ctr-2 inactive | HEK293 MPD ctr 2-2 inactive | TRPC4 ctr mod inactive | TRPC4 ctr inh 2 inactive | TRPC6 inh conf inactive | TRPC6 act conf inactive
COc1ccccc1CNC(=O)COC(=O)c1cc([N+](=O)[O-])ccc1N1CCOCC1	TRPC6 inhibitor -5.1 | HEK293 MPD ctr-2 inactive | HEK293 MPD ctr 2-2 inactive | TRPC4 ctr mod 14% | TRPC4 ctr inh 2 inactive | TRPC6 inh conf inactive
O=C(NCCO)C(=O)c1c(-c2ccc(Cl)cc2)cc2ccccn12	none
CCCCN1C[C@H](CSC)[C@@H](CC(=O)Nc2ccc(OC)cc2)C1=O	none (no result: TRPC6 act, TRPC6 inhibitor, TRPC4 potent, TRPC4 agonist, TRPC4 block)
Cc1nc2cc(-c3ccc(Cl)cc3)nn2c(NCCN(C)C)c1C	TRPC6 inhibitor -6 | HEK293 MPD ctr-2 -89% | HEK293 MPD ctr 2-2 inactive | TRPC4 ctr mod -21% | TRPC4 ctr inh 2 46% | TRPC6 inh conf inactive | TRPC6 act conf inactive
CCCCOc1ccc(S(=O)(=O)N2CCCCCC2)cc1	TRPC6 inhibitor -5.6 | HEK293 MPD ctr-2 inactive | HEK293 MPD ctr 2-2 inactive | TRPC4 ctr mod inactive | TRPC4 ctr inh 2 inactive | TRPC6 inh conf 46% | TRPC6 act conf inactive
COc1ccc(CC(=O)Nc2cccnc2)cc1	none
Cc1onc(-c2ccccc2Cl)c1C(=O)Nc1ccccc1O	none (no result: Pemphigus Ab inh)

Source: PubChem BioAssay (several laboratories)
